Assay outcomes: PubChem, The Scripps Research Institute Molecular Screening Center
CHO parental Ca – ATP-evoked calcium signal inhibitors, parental CHO, primary screen, counter-screen for OX1R antagonist project, cell-based, fluorescence, Fluo-8 calcium dye. parental CHO-K1, ATP-induced calcium, Fluo-8 fluorescence. AID 463079, 2010. 0.63% of 330,000 active. inhibition, % at 5.6 µM;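 active = inhibition above that plate's mean sample inhibition plus 3 SD, cut at about 26% in these data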;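 note: 0% = ATP-challenged DMSO wells and 100% = DMSO wells without ATP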
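Assay system: untransfected parental CHO cell line. Also added: ATP agonist challenge. Dosing: one dose, 5.6 µM nominal. Measured by: Fluo-8 fluorescence. Read-out: % inhibition. Benchmarks: ATP wells versus no-ATP DMSO wells. Repeats: no replicates.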
OX1R antag-1 – OX1R (HCRTR1) antagonists, primary screen, fluorescence, CHO/OX1R cells, Fluo-8 calcium, orexin A; inhibition, % at 5 µM; 0.43% of 330,000 active; AID 434989, 2010; Orexin/Hypocretin receptor type 1 (Homo sapiens), O43613; Fluo-8 calcium fluorescence;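 active = inhibition above its plate's threshold, mean inhibition of all tested compounds on the plate plus 3 SD, cut at about 37% in these data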;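 note: 0% = orexin A challenge wells and 100% = SB-334867-A antagonist wells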
Target sequence (O43613 whole entry, looked up): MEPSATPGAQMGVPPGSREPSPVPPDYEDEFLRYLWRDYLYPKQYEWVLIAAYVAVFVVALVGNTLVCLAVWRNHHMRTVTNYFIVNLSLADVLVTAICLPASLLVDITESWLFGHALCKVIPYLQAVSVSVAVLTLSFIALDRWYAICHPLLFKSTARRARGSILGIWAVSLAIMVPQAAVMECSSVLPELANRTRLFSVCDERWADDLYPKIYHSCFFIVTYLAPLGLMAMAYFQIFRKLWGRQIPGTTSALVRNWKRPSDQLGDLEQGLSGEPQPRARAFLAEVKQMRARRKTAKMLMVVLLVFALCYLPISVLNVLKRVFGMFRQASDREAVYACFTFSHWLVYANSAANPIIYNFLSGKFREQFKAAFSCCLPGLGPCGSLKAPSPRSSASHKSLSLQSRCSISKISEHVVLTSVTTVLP
TAAR1 antag – human TAAR1 antagonists, primary screen, Fluo-8 calcium fluorescence, CHO RD-HGA16 cells | 1.5% of 360,000 active | inhibition, % at 3 µM | antagonist | Trace amine-associated receptor 1 (Homo sapiens), Q96RJ0;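 active = inhibition above a per-plate cutoff, the mean inhibition of test compounds on that plate plus 3 SD, cut at about 49% in these data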;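 note: 0% = DMSO plus EC80 beta-PEA response and 100% = DMSO alone without agonist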
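Test system: CHO RD-HGA16 cells bearing hTAAR1 | Reagent: β-PEA, EC80 | Compound dosing: 3 µM, single point | Schedule: Dye loading 75 min at 37 °C, then 30 min room temperature | Signal: Calcium fluorescence with Fluo-8 | Evaluation: Percent inhibition of PEA-evoked calcium signal, max/basal emission ratio | Control set: DMSO-only wells and EC80 β-PEA-stimulated wells | Repeats: Singlicate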
GPR7 antag – GPR7 receptor antagonists, primary screen, cell-based, fluorescence, single concentration; inhibition, % at 4.4 µM; 1.1% of 290,000 active; GPR7-expressing cells, fluorescence antagonist assay; AID 1861, 2009; in the data active = inhibition above about 16%, passing the limit was not always enough;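 note: cells stimulated with the agonist NPW; 0% = agonist with vehicle and 100% = vehicle without agonist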
Target sequence (P48145 whole entry, looked up): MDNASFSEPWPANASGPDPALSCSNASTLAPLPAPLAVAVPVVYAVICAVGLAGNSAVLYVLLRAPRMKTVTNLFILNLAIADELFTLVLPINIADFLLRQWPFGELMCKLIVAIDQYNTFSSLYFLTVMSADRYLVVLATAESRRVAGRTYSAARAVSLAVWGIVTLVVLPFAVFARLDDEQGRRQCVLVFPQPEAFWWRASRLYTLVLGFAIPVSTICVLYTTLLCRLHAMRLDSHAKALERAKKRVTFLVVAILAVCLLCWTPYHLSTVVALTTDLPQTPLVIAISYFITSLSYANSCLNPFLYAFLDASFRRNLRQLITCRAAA
OX1R antag-2 – antagonists of human orexin 1 receptor (OX1R) | OX1R-expressing cells, FRET antagonist read-out | inhibition, % at 6.6 µM | 1.8% of 330,000 active; in the data active = inhibition mostly above about 38%, no sharp cut-off; inactive = mostly below about 40%;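 note: 0% = agonist challenge alone and 100% = reference antagonist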
TAAR1 ag – human TAAR1 agonists, primary screen, Fluo-8 calcium fluorescence, CHO RD-HGA16 cells. activation, % at 3 µM. AID 624467, 2012. vehicle wells 0%, saturating PEA agonist 100%. 0.99% of 360,000 active;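 active = activation above the mean activation of all test compounds in the run plus 3 SD, cut at about 38% in these data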
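Assay system: CHO-derived RD-HGA16 cells with stable Gα16 and human TAAR1; timing: 17-24 h seeding, 75 min 37 °C dye, 30 min RT; read-out: % activation from peak over basal fluorescence ratio, DMSO-to-PEA scaled; measured by: kinetic Fluo-8 calcium fluorescence; benchmarks: low control DMSO, high control PEA (EC100); doses: 3 µM single concentration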
Numbers without * were called inactive; . = not tested or not shown. This is a sample that favours compounds with a hit; in the whole collection about 4.6% have one here.

SMILES	CHO parental Ca	OX1R antag-1	TAAR1 antag	GPR7 antag	OX1R antag-2	TAAR1 ag
CCOCCCNC(=O)C(c1ccc(OC)cc1)N(Cc1cccs1)C(=O)c1ccccn1 (stereo not drawn)	-3.9	-9.0	50.3*	-15.0	-0.1	17.6
CC(=O)c1cccc(NC(=O)c2ccccc2N(Cc2ccccc2)S(C)(=O)=O)c1	-8.4	-13.7	-14.2	-10.9	11.2	4.0
CCCc1nc2ccccc2c(C(=O)OCC(=O)N2CCc3ccccc32)c1CC	-16.1	-20.0	52.2*	-19.7	7.8	0.4
Cn1c(=O)c2c(ncn2CC(=O)Nc2nc(-c3ccc(F)c(F)c3)cs2)n(C)c1=O	98.8*	-13.1	-30.0	-4.8	11.8	2.2
COc1ccc(CCNC(=O)CSc2nnc(-c3ccccc3)c3ccccc23)cc1OC	-27.1	-13.7	-15.5	-2.5	72.7*	-2.6
O=C(Nc1ccc(Oc2ccc(Cl)cc2)c(Cl)c1)c1cc(I)cc(I)c1O	1.6	5.4	11.1	-1.9	48.9*	2.0
O=C(O)CC1(CC(=O)Nc2cc(C(F)(F)F)cc(C(F)(F)F)c2)CCCCC1	-2.0	2.0	-30.1	-4.1	41.9*	2.4
O=C(NC(=S)N1CCCCC1)c1csc([N+](=O)[O-])c1	-1.2	-15.9	-11.4	-14.6	37.2*	2.2
CCC/C(=N/NC(=O)c1ccccc1Cl)c1ccccc1	0.9	-63.8	6.0	-6.7	-7.5	0.6
Cc1ccc(C(=O)N/C(=C\c2ccc(-c3ccc(Cl)cc3)o2)C(=O)NCCCN(C)C)cc1	-16.7	-19.9	2.7	27.3*	15.6	10.2
OCC[C@@H]1C[C@H](O)[C@@H](O)[C@]2(Cc3ccccc3CCO2)O1	1.4	-6.7	-13.8	-1.4	10.4	13.9
CC(NC(=O)Cn1cnc2c1c(=O)n(C)c(=O)n2C)c1ccccc1 (stereo not drawn)	-7.2	-11.9	-2.7	-9.9	15.6	7.6
COc1ccc(CCNC(=O)CCS(=O)(=O)c2cccc3nsnc23)cc1OC	-15.9	-18.5	-0.1	-9.9	76.7*	1.3
COc1ccc(NC(=O)Nc2nc(C(N)Cc3ccc(C(F)(F)F)cc3)cs2)cc1 (stereo not drawn)	.	.	49.7*	.	.	39.9*
O=C(Cn1nc(-c2cccc([N+](=O)[O-])c2)c2ccccc2c1=O)Nc1cccnc1	-10.1	-16.0	0.2	0.5	15.2	2.2
CC1CN(C(=O)CCC(=O)NCCCN2CCN(Cc3ccccc3)CC2)c2cc(Cl)ccc2O1 (stereo not drawn)	-11.9	-16.7	-19.9	-8.3	7.0	2.2
Cc1ccc(CN2CCN(CC(=O)N=Nc3c(O)[nH]c4ccccc34)CC2)cc1	-27.2	-1.0	9.3	-7.6	65.6*	-0.3
CCOC(=O)c1cc2ccccc2n1C1CCN(CCc2ccccc2)CC1	.	.	46.5	.	.	31.9
NC(=O)[C@@H]1CCCCNc2c(I)cc([N+](=O)[O-])cc2C(=O)N[C@@H](CCC(=O)O)C(=O)N[C@@H](CO)C(=O)N1	-7.6	-0.4	15.5	0.3	40.7	10.7
CN(c1ccc(OCC(=O)OCC(=O)Nc2ccccc2)cc1)S(=O)(=O)c1ccc(F)cc1	-2.6	-5.2	30.8	-9.3	12.1	21.1
CC(=O)OCCNC(=O)c1cc2ccccc2oc1=O	11.2	1.7	9.6	-11.8	69.6*	10.8
N#Cc1c(N)nc2c(c1-c1ccccc1)CCCC2	-10.1	-16.4	-15.8	-5.7	7.0	41.4*
C[C@@H]1CN([C@@H](C)CO)S(=O)(=O)c2ccc(-c3ccc(C#N)cc3)cc2O[C@@H]1CN(C)Cc1ccccn1	.	.	55.8*	.	.	12.0
Cc1cc(NC(=O)COC(=O)[C@@H](NS(=O)(=O)c2ccc(Br)cc2)C(C)C)no1	1.6	-29.2	-9.7	-3.9	13.1	0.9
Cc1cccc(N=C2NC(=O)c3cc([N+](=O)[O-])ccc32)c1	-6.5	0.3	13.2	-3.8	69.7*	-0.8
SMILES	CHO parental Ca	OX1R antag-1	TAAR1 antag	GPR7 antag	OX1R antag-2	TAAR1 ag
COc1ccc(C2c3cc(OC)c(OC)cc3CCN2S(C)(=O)=O)cc1OC (stereo not drawn)	.	.	15.4	8.3	.	0.7
N#Cc1cc2c(=O)n3ccccc3nc2n(-c2ccc(Cl)cc2)c1=O	-8.6	-11.7	0.4	-18.1	48.8	5.0
CCn1c(SCC(=O)Nc2cccc(OC)c2)nc2ccccc2c1=O	.	.	4.7	-5.3	.	9.7
COC(/C(=N/O)c1ccc(Cl)cc1)c1ccccc1 (stereo not drawn)	59.8*	13.4	32.8	-3.2	30.7	8.5
Cc1ccc(C(=O)NCCC(=O)Nc2ccccc2C)cc1	-6.5	-12.8	-14.9	8.6	1.1	5.7
O=C(COC(=O)c1ccc(O)cc1)Nc1cc(S(=O)(=O)N2CCOCC2)ccc1Cl	3.6	-9.4	53.3*	.	3.7	26.8
CCN1C(=O)C(CC(=O)Nc2ccc(OC)cc2)N(Cc2ccc(OC)c(OC)c2)C1=S (stereo not drawn)	-16.3	-24.0	-28.8	-9.3	2.4	8.6
O=C(COC(=O)CSc1ccc(F)cc1)NNC(=O)c1ccc([N+](=O)[O-])cc1	-1.7	2.6	-3.4	.	59.5*	0.5
CCCCC1CC2=C(C(=O)OC(C)(C)O2)C(c2ccc3ccccc3c2)O1 (stereo not drawn)	.	.	-0.1	.	.	9.5
CCCCOc1ccccc1C1CC(=O)NC2=C1C(=O)CCC2 (stereo not drawn)	-31.8	-1.0	14.5	20.2*	8.4	23.8
COc1cc(NC(=O)c2cccc3c(-c4cnn(C)c4)coc23)cc(OC)c1OC	.	.	54.0*	.	.	14.9
CC(=O)Nc1ccc(NC(=O)C(C)OC(=O)CCCOc2ccc(Cl)cc2C)cc1 (stereo not drawn)	-22.4	0.5	19.6	.	53.0*	2.4
CN(C)S(=O)(=O)c1ccc(Cl)c(NC(=O)C2CCN(S(=O)(=O)c3cccs3)CC2)c1	-7.1	-14.9	20.6	.	5.6	5.8
CC(=O)n1c2ccccc2c2c1c1ccccc1n2C	-20.1	-0.5	9.2	-9.4	60.9*	2.1
CC1CN(C(=S)NC(=O)c2ccc([N+](=O)[O-])cc2)CC(C)O1 (stereo not drawn)	-5.7	-10.9	10.2	-4.2	119.5*	0.8
O=C(COc1ccc2ccccc2c1)Nc1ccc(Cc2ccncc2)cc1	23.6	59.1*	25.6	-3.5	34.5	2.9
CC(=O)Nc1ccc(C(=O)N2CCCCC2c2cc(C(=O)Nc3ccccc3Cl)no2)cc1 (stereo not drawn)	.	.	-5.7	.	.	2.7
OC(c1ccc(F)c(F)c1)c1nc(-c2ccccc2)cs1 (stereo not drawn)	.	.	-3.9	.	.	1.2
COc1ccc(OC)c(NC(=O)c2cccc(NC(=O)c3ccccc3)c2)c1	-14.5	-13.9	18.0	-1.3	54.2*	5.3
C=CCn1c(Cc2ccccc2)nc2c(cnn2-c2ccccc2)c1=O	38.8*	5.6	23.3	-1.9	13.1	1.1
COc1ccc(S(=O)(=O)Cc2ccc(C(=O)N3CCN(c4cccc(C)c4C)CC3)o2)cc1	48.5*	7.5	33.2	-0.8	11.3	-0.5
Nc1ncncc1-c1ccc(F)cc1	.	.	-23.0	.	.	0.8
